{"source": "paper PMC3078649", "about": "(Molecular pharmaceutics, 2010)", "key": {"MDCK cell monolayers": {"system": "MDCK cell monolayers", "conditions": "shown previously; cited from earlier work"}, "[1]": {"system": "intercellular junctions of Caco-2 cell monolayers", "assay": "Inhibition of intercellular junction resealing", "assay_type": "cell-based", "conditions": "for Activity in the resealing assay compared to either ADT6 or HAV6: conjugates with aminocaproic acid (cap) linker; for Inhibition of resealing (% TEER difference between 8- and 2-h time points) compared to blank: AP-BL sides of Caco-2 monolayers (Fig. 5); for Inhibition of resealing of intercellular junctions (TEER time course): 0.5 mM peptide, AP-BL sides, conditioned Caco-2 monolayers", "summary_of_the_method": "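Caco-2 cells were grown on 3 µm-pore Transwell inserts (50,000 cells/insert) and used on days 15–20. Initial TEER was taken after 1 h at 37 °C in HBSS pH 7.4 (10 mM Hepes, 1% glucose, 2.0 mM CaCl2). Cells were conditioned 2 h in calcium-free medium. Peptide (0.5 or 1.0 mM) in Ca-HBSS was added AP, BL or AP-BL, with blank and unrelated-peptide controls. TEER was read hourly, minus 90 Ω × cm2 background, in triplicate. Inhibition was the TEER change from 2 to 8 h.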"}, "[2]": {"system": "E-cadherin-mediated adhesion of Caco-2 cells", "conditions": "shown previously; cited from earlier work"}, "Caco-2 cell monolayers": {"system": "Caco-2 cell monolayers", "assay": "Peptide stability on Caco-2 cell monolayers", "assay_type": "in vitro ADME"}, "[3]": {"system": "E-cadherin-mediated adhesion of Caco-2 cells", "assay": "Homotypic adhesion of Caco-2 single cells to attached cells", "assay_type": "cell-based", "conditions": "250 µM peptide", "summary_of_the_method": "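Single Caco-2 cells were released by Ca2+/Mg2+-free EBSS (1 h, 37 °C) and labelled with BCECF-AM. They were added at 5 × 10^4 cells/well to Caco-2 monolayers pretreated 2 h at 37 °C in Ca2+-free EBSS (1 mM Mg2+, 0.1% BSA). Co-incubation with peptide was 2 h at 37 °C. Positive control was anti-E-cadherin antibody DECMA-1 at 1:100. Unbound cells were removed and attached cells lysed; fluorescence was read at ex 485/em 530 nm.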"}, "blood brain barrier [4]": {"system": "blood brain barrier", "assay": "In situ rat brain perfusion, [3H", "assay_type": "in vivo", "conditions": "1.0 mM HAV6 first, then daunomycin with 500 µM verapamil; p < 0.001 (Fig. 3 E)"}, "EC5 domain of E-cadherin": {"system": "EC5 domain of E-cadherin", "conditions": "cited from earlier work"}, "blood brain barrier [5]": {"system": "blood brain barrier", "assay": "In situ rat brain perfusion, 14C-mannitol permeation", "assay_type": "in vivo", "conditions": "for Enhancement of 14C-mannitol permeation through the BBB compared to vehicle: 1.0 mM test substance pre-perfused 4 min at 10 ml/min, triplicate", "summary_of_the_method": "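Perfusion was 4 min with vehicle (0.5% Tween in sterile saline) or 1.0 or 0.5 mM peptide, then immediately 4 min with 14C-mannitol (10 µCi). Brain radioactivity was measured in triplicate, reported as mean ± SD, and compared with vehicle (p < 0.05).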"}}}
{"substance": "Ac-ADTPPV-NH2 [ADT6]", "values": [{"measurement": "Enhancement of 14C-mannitol permeation through MDCK cell monolayers", "setting": "MDCK cell monolayers", "result": "enhance ^14C-mannitol through MDCK cell monolayers"}]}
{"substance": "Ac-DTPPV-cap-SHAVSS-NH2", "values": [{"measurement": "Activity in the resealing assay compared to either ADT6 or HAV6", "setting": "[1]", "result": "did not show any improved activity"}]}
{"substance": "Ac-HSVSAS-NH2 [HAVscr, reference compound]", "values": [{"measurement": "Inhibition of resealing (% TEER difference between 8- and 2-h time points) compared to blank", "setting": "[1]; 1.0 mM peptide", "result": "could not suppress the resealing"}]}
{"substance": "Ac-LFSHAVSSNG-NH2 [HAV10]", "values": [{"measurement": "Inhibition of resealing of intercellular junctions (TEER time course)", "setting": "[1]", "result": "not at 0.5 mM"}, {"measurement": "Enhancement of 14C-mannitol permeation through MDCK cell monolayers", "setting": "MDCK cell monolayers", "result": "enhance ^14C-mannitol through MDCK cell monolayers"}, {"measurement": "Inhibition of homotypic Caco-2 cell adhesion", "setting": "[2]", "result": "inhibit the homotypic Caco-2 cell adhesion"}, {"measurement": "Peptide concentration remaining", "setting": "Caco-2 cell monolayers; 100 µM peptide, apical side of Caco-2 cell monolayers, 8 h incubation", "result": 80, "unit": "%"}]}
{"substance": "Ac-NDDGGQFVVT-NH2 [BLG3]", "values": [{"measurement": "Inhibition of resealing (% TEER difference between 8- and 2-h time points) compared to blank", "setting": "[1]; 1.0 mM peptide", "result": "could not inhibit the resealing"}]}
{"substance": "Ac-QDPELPDKNM-NH2 [BLG2]", "values": [{"measurement": "Potency in blocking homotypic cell-cell adhesion relative to BLG1 and BLG4", "setting": "[3]", "result": "more potent"}]}
{"substance": "Ac-QGADTPPVGV-NH2 [ADT10]", "values": [{"measurement": "Inhibition of resealing of intercellular junctions (TEER time course)", "setting": "[1]", "result": "still active"}, {"measurement": "Inhibition of resealing (% TEER difference between 8- and 2-h time points) compared to blank", "setting": "[1]; 1.0 mM peptide", "result": "significantly suppress the resealing"}, {"measurement": "Enhancement of 14C-mannitol permeation through MDCK cell monolayers", "setting": "MDCK cell monolayers", "result": "enhance ^14C-mannitol through MDCK cell monolayers"}]}
{"substance": "Ac-SHAVSS-NH2 [HAV6]", "values": [{"measurement": "Amount of daunomycin in the brain compared to vehicle-treated BBB", "setting": "blood brain barrier [4]", "result": "tremendous increase"}, {"measurement": "Metabolic stability on Caco-2 cell monolayer", "setting": "Caco-2 cell monolayers; 96-h incubation on Caco-2 cell monolayer", "result": "metabolically stable"}, {"measurement": "Binding to the expressed EC5 domain by NMR spectroscopy", "setting": "EC5 domain of E-cadherin", "result": "bind the expressed EC5 domain"}, {"measurement": "Amount of mannitol delivered to the brain: lowering when HAV6 was lowered from 1.0 mM to 0.5 mM", "setting": "blood brain barrier [5]; 0.5 mM versus 1.0 mM HAV6", "result": 40, "unit": "%"}, {"measurement": "Enhancement of 14C-mannitol permeation through the BBB compared to vehicle", "setting": "blood brain barrier [5]", "result": "significantly enhanced"}]}
{"substance": "Ac-SHAVSS-cap-ADTPPV-NH2", "values": [{"measurement": "Activity in the resealing assay compared to either ADT6 or HAV6", "setting": "[1]", "result": "did not show any improved activity"}]}
{"substance": "Ac-SSVAHS-NH2 [HAVrev, reference compound]", "values": [{"measurement": "Inhibition of resealing (% TEER difference between 8- and 2-h time points) compared to blank", "setting": "[1]; 1.0 mM peptide", "result": "could not suppress the resealing"}]}
{"substance": "Ac-TYRIWRDTAN-NH2 [BLG4]", "values": [{"measurement": "Rank of inhibitory activity in the resealing assay among BLG peptides", "setting": "[1]; 1.0 mM peptide, AP-BL sides (Fig. 5)", "result": "best inhibitory activity"}, {"measurement": "Inhibition of resealing (% TEER difference between 8- and 2-h time points) compared to blank", "setting": "[1]; 1.0 mM peptide", "result": "significantly suppress the resealing"}, {"measurement": "Binding to the expressed EC5 domain by NMR spectroscopy", "setting": "EC5 domain of E-cadherin", "result": "bind the expressed EC5 domain"}]}
{"substance": "EATDSG [LABL6, reference compound]", "values": [{"measurement": "Enhancement of 14C-mannitol permeation through the BBB compared to vehicle", "setting": "blood brain barrier [5]", "result": "did not enhance"}]}
